The list is not random: actives were taken first. Their share in the collection is about 2.2%.
CHRM5 PAM: positive allosteric modulators of human muscarinic M5 receptor; actives 0.3% (n = 360,000); P08912; AID 624038; activation, % at 3 µM; CHO-K1 hM5, Fluo-8 calcium, ACh EC20 PAM; 0% = ACh EC20, 100% = ACh EC100;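 active = activation above the run cutoff, the mean activation of all test compounds plus 3 SD, cut at about 18% in these data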
Target sequence (P08912 whole entry, looked up): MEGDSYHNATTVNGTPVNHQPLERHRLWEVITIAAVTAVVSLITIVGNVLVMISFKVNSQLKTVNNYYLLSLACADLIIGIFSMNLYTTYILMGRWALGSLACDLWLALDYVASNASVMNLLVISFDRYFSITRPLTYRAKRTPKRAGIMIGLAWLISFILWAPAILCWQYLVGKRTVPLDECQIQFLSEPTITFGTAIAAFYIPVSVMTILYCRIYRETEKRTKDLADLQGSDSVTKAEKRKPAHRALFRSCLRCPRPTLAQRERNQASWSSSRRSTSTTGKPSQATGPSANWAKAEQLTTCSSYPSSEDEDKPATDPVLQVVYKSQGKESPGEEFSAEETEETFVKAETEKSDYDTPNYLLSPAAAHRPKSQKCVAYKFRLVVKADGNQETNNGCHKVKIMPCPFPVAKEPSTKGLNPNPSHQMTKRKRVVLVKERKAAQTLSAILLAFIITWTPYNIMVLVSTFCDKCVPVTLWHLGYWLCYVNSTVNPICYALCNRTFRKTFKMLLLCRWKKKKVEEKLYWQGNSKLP
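Probe or stimulus: acetylcholine, EC20 level; Assay system: human M5 receptor in CHO-K1 cells; Schedule: compound preincubation 140 s before EC20 acetylcholine addition; Technique: intracellular calcium via Fluo-8 fluorescence; Dosing: single-point, 3 µM nominal; Read-out basis: percent activation from peak-over-basal fluorescence ratio, scaled EC20-to-EC100 acetylcholine; Repeats: one well per compound, no replicates.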
M1 ag: human M1 muscarinic receptor agonism. activation, % at 3 µM. AID 588814. CHO-K1 hM1, Fluo-8 calcium fluorescence, agonist mode; 0% DMSO, 100% acetylcholine EC100. actives 0.33% (n = 360,000);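 active = activation above the run's mean compound activation plus 3 SD, cut at about 16% in these data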;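 note: peak over basal fluorescence ratio within a 140 s kinetic read after compound addition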
M5 antag: CHRM5 antagonism in calcium assay | P08912 | CHO-hM5 cells, Fluo-8 calcium fluorescence, ACh EC80 | inhibition, % at 3 µM | actives 0.59% (n = 360,000);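 active = inhibition above a per-plate cutoff, the mean of that plate's test compounds plus 3 SD, cut at about 27% in these data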
M5 ag: agonists of human muscarinic M5 receptor (CHRM5); actives 0.19% (n = 360,000); CHO-K1 hM5 cells, Fluo-8 calcium fluorescence; 0% DMSO wells, 100% maximal acetylcholine response; P08912; activation, % at 3 µM; AID 624037;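 active = activation above the run's mean over test compounds plus 3 SD, cut at about 23% in these data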;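 note: signal is peak over basal fluorescence ratio across the kinetic read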
CHRM1 PAM: positive allosteric modulators of human M1 muscarinic receptor | P11229 | CHO-K1 hM1, Fluo-8 calcium fluorescence, ACh EC20; 0% = ACh EC20, 100% = maximal ACh | activation, % at 3 µM | actives 0.088% (n = 360,000) | AID 588819; in the data active = activation above about 19%, passing the limit was not always enough
M1 antag: human CHRM1 antagonism | P11229 | CHO-K1 hM1, Fluo-8 calcium fluorescence, ACh EC80 antagonist | inhibition, % at 3 µM | actives 1.3% (n = 360,000) | AID 588852;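 active = percent inhibition above its own plate's cutoff, namely the mean of that plate's compound wells plus 3 SD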;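 note: peak over basal fluorescence ratio during 140 s after agonist addition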
Large screens that a line does not name were inactive.

Cc1cccc(NC(=O)COC(=O)c2cccc3c2C(=O)c2ccccc2C3=O)c1C	M5 antag 30, M1 antag 29
O=C(CN1CCOCC1)Nc1ccccc1Sc1ccc(Cl)cc1	M1 antag 22
CN(C)/C=N/c1c(C#N)nnn1Cc1ccccc1	none
CC(C)(C)[C@@H]1COC(=O)[C@@H](Cc2ccc(F)cc2)C/C=C\C[C@H](CC(=O)N(CCO)Cc2ccccc2)C(=O)N1	none
O=c1c2ccccc2oc2nc(-c3ccco3)n(Cc3ccccc3)c(=O)c12	CHRM5 PAM 37
Cc1ccc(-n2nc3c(=O)n(CCCC(=O)N4CCCCC4)nc(C)c3c2C)cc1	none
COc1cc(NC(=O)Cc2cccs2)c(C(=O)O)cc1OC	none
CC(=O)N/C(=C/c1ccc2c(c1)OCO2)C(=O)N1CCOCC1	none
CC1=C(C(=O)N(C)C)CC(CC(=O)NCCc2ccccn2)C(=O)N1Cc1ccccc1 (configuration not stated)	none
O=C(NCc1nnc(SCC(=O)N2CCCC2)o1)c1cccc(C(F)(F)F)c1	none
C[C@H]1c2cccc(O)c2C(O)=C2C(=O)[C@]3(O)C(O)=C(C(N)=O)C(=O)[C@@H](N(C)C)[C@@H]3[C@@H](O)[C@@H]21	M1 ag 25, M5 ag 27
COc1ccc(-c2coc3c(C(=O)Nc4cc(OC)c(OC)c(OC)c4)cccc23)c(C)c1	M1 antag 45
O=[N+]([O-])c1ccc(NC(=S)NCc2ccc(F)cc2)cc1	M1 antag 28
Cc1ccc(CNC(=O)CO/N=C/c2ccc(C(C)(C)C)cc2)cc1	none
O=C(NC1(Cc2ccccc2)CCN(Cc2ccc(-c3ccccc3)cc2)C1=O)c1ccccc1 (configuration not stated)	M1 antag 37.1
CCCCc1nc2sc3c(=O)n(N)cnc3c2c2c1CCCC2	none
CCCCc1ncc(CN2CCN(Cc3ccc(C)cc3)C(CCO)C2)[nH]1 (configuration not stated)	none
COc1ccc(/C=C/CN2CCN(CC(C)C)C(CCO)C2)cc1 (configuration not stated)	M1 antag 28
CN1CCN(C2=Cc3ccccc3Sc3cc(F)c(Cl)cc32)CC1	M1 antag 68.7
Cc1ccc(NC(=O)CN(C)C(=O)COC(=O)COc2ccc(C#N)cc2)cc1	none
COc1cc(-c2noc(C)n2)cc(OC)c1OC	none
O=C(NN=C1CCCC1)c1sc2ccccc2c1Cl	none
C[N+]1(C)CCC(=C(c2ccccc2)c2ccccc2)CC1	M5 antag 98.7, M1 antag 97.7
CC(=O)c1c(C)n(CC(=O)NCc2ccco2)c2ccccc12	M1 antag 35
Cc1ccc(S(=O)(=O)NCCC(=O)N2CCC(C(N)=O)CC2)cc1C	CHRM1 PAM 24
COc1cc2cc(C(c3nnnn3C3CCCC3)N3CCCCC3)c(=O)[nH]c2cc1OC (configuration not stated)	M5 antag 33.7
COc1cccc(CNC(=O)Cn2nc(C)c([N+](=O)[O-])c2C)c1	CHRM5 PAM 20.8
Cc1cc2oc(=O)cc(CN3CCOCC3)c2c(C)c1Cl	none
Fc1ccc(C2=CC(c3ccco3)n3ncnc3N2)cc1 (configuration not stated)	none
Cc1nc(Nc2ccccc2)sc1C(=O)c1ccc(F)cc1	none
Cc1cc(O)ccc1C1(c2ccc(O)cc2C)OC(=O)c2ccccc21	none
COc1ccc2[nH]c3c(=O)n(CCCN4CCOCC4)cnc3c2c1	CHRM5 PAM 20.9
CC1Cc2cc(S(=O)(=O)N3CCC(C(=O)N4CCN(c5ccccc5F)CC4)CC3)ccc2N1C(=O)C1CC1 (configuration not stated)	M5 antag 30
C[C@H]1CN([C@@H](C)CO)C(=O)c2cccc(NC(=O)c3nc4ccccc4s3)c2O[C@H]1CN(C)C(=O)Nc1ccc(F)cc1	none
Cc1cccc(NC(=O)C2CCN(S(=O)(=O)c3ccc4c(c3)NC(=O)CO4)CC2)c1	none
CCCCn1c(N)c(N(CC(C)C)C(=O)C2=COCCO2)c(=O)[nH]c1=O	none
CCc1ccc(NC(=O)C2CCN(S(=O)(=O)c3ccc4c(c3)NC(=O)C(C)S4)CC2)cc1 (configuration not stated)	M5 antag 34, M1 antag 55
CCN(CC)C(=O)C1CCCN(Cc2ccc3c(c2)OCO3)C1 (configuration not stated)	none
CC1(C)CC2(CC(c3ccccc3F)c3cc(Cl)c(O)cc3O2)NC(=S)N1 (configuration not stated)	none
COCCN(C(=S)Nc1cc(C)cc(C)c1)C(C)c1ccco1 (configuration not stated)	CHRM1 PAM 26
Cc1ccc(S(=O)(=O)Cc2ccc(C(=O)N3CCCCCC3)o2)cc1	none
O=C1CSC(=S)N1/N=C/c1cc(Br)c(O)c(Br)c1	M1 ag 251, M5 antag 48, M5 ag 200, M1 antag 90
Cc1cc(C(=O)OCC(=O)Nc2cc(C(F)(F)F)ccc2N2CCOCC2)c(C)o1	none
O=C(NCc1ccncc1)c1cccc(Cn2cc(Br)cn2)c1	M1 antag 97
CCOC(=O)c1c(NC(=O)CSc2nnc(-c3ccccc3C)n2C)sc(C(C)=O)c1C	M1 antag 46
Cc1c(NC(=O)c2cccc(NC(=O)COc3cccc(Br)c3)c2)c(=O)n(-c2ccccc2)n1C	none
COc1cccc(C(=O)OC(C)CN2CCCC2)c1 (configuration not stated)	M1 antag 38.5
COc1ccc([C@H]2CC(=O)C=C(c3ccc(OC(F)(F)F)cc3)C2)cc1	none
Cc1cccc(C(=O)NCC(=O)OCC(=O)NCCNC(=O)COC(=O)CNC(=O)c2cccc(C)c2)c1	none
O=C(Nc1ccc2c(c1)OCO2)c1ccc2sc([C@H]3C[C@H](O)[C@@H](CO)O3)nc2c1	CHRM1 PAM 28
C[C@@H]1CN([C@@H](C)CO)C(=O)c2cccc(NC(=O)Nc3ccc4c(c3)OCO4)c2O[C@H]1CN(C)S(=O)(=O)c1cn(C)cn1	none
Cc1nc(NC(=O)c2ccccc2)sc1Cc1ccc2c(c1)OCO2	none
C(=C\c1ccccc1)/CN1CCN(C(c2cccs2)c2nnnn2Cc2ccccc2)CC1 (configuration not stated)	none
CCOC(=O)N1CCN(C(=O)c2ccc3c(c2)NC(=O)/C(=C\c2ccc(OC)c(OC)c2)S3)CC1	M1 antag 52
COc1cc2c(cc1OC)CN(C(=O)CNS(=O)(=O)c1ccc(C)c(C)c1)CC2	CHRM5 PAM 23
COc1ccc(CC(=O)N(Cc2ccccc2)c2ccccc2)cc1S(=O)(=O)N1CCOCC1	M1 antag 26
CCn1c(=O)c(C(=O)Nc2nc3ccccc3[nH]2)c(O)c2ccccc21	M1 antag 51.0
CCCCOc1ccc(C2/C(=C(/O)c3ccc4c(c3)CC(C)O4)C(=O)C(=O)N2CCCN2CCOCC2)cc1OC (configuration not stated)	none
COc1ccc(OC)c(S(=O)(=O)N2CCC(C(=O)Nc3ccc(C)c(C)c3)CC2)c1	M1 antag 36
O=C1CCCN1CCCNCC(=O)N1c2ccccc2Sc2ccccc21	M5 antag 35.4, M1 antag 76.5

Source: PubChem (The Scripps Research Institute Molecular Screening Center)
